Bioassay records (PubChem BioAssay)
CHO parental Ca: counter-screen for OX1R antagonists: effect in parental CHO cells | AID 463079 | parental CHO-K1, ATP-induced calcium, Fluo-8 fluorescence | inhibition, % at 5.6 µM | hit rate 0.63% among 330,000;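 active means inhibition above that plate's mean sample inhibition plus 3 SD, cut at about 26% in these data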
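material = parental CHO cells | also added = ATP as calcium-mobilizing challenge | dosing = single point at 5.6 µM | detection = intracellular calcium via Fluo-8 no-wash fluorescent dye | read-out = % inhibition | benchmarks = low control ATP plus DMSO, high control DMSO only | repeats = one well per compound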
TAAR1 antag: human TAAR1 antagonism; inhibition, % at 3 µM; CHO RD-HGA16 TAAR1, Fluo-8 calcium fluorescence, antagonist; Q96RJ0; hit rate 1.5% among 360,000;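 active means inhibition above a per-plate cutoff, the mean inhibition of test compounds on that plate plus 3 SD, cut at about 49% in these data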
Target sequence (Q96RJ0 whole entry, looked up): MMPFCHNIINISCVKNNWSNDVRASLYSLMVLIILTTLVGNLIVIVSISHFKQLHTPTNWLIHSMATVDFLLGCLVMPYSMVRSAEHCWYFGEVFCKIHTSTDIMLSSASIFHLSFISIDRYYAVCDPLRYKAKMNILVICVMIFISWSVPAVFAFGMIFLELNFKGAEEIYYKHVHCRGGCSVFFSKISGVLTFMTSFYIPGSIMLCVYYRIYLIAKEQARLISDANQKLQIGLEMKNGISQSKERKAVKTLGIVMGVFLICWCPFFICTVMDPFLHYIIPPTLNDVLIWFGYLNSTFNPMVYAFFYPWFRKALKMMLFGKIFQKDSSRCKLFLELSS
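Test system: hTAAR1-expressing CHO RD-HGA16 cells, Gα16-coupled; Probe or stimulus: EC80 β-phenethylamine stimulus; Compound dosing: single nominal final test compound concentration of 3 µM; Timing: 140 s kinetic read after compound, 140 s after agonist; Signal: Fluo-8 calcium-sensitive fluorescence; Measure: % inhibition of agonist calcium response; Controls: DMSO and EC80 PEA controls.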
OX1R antag-1: antagonists of human orexin 1 receptor; CHO/OX1R cells, Fluo-8 calcium fluorescence, orexin A; inhibition, % at 5 µM; hit rate 0.43% among 330,000; AID 434989;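 active means inhibition above its plate's threshold, mean inhibition of all tested compounds on the plate plus 3 SD, cut at about 37% in these data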
GPR7 antag: antagonists of human GPR7 (neuropeptides B/W receptor 1); GPR7-expressing cells, fluorescence antagonist assay; hit rate 1.1% among 290,000; inhibition, % at 4.4 µM; P48145; AID 1861; in the data active means inhibition above about 16%, passing the limit was not always enough;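 further: cells stimulated with the agonist NPW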
Target sequence (P48145 whole entry, looked up): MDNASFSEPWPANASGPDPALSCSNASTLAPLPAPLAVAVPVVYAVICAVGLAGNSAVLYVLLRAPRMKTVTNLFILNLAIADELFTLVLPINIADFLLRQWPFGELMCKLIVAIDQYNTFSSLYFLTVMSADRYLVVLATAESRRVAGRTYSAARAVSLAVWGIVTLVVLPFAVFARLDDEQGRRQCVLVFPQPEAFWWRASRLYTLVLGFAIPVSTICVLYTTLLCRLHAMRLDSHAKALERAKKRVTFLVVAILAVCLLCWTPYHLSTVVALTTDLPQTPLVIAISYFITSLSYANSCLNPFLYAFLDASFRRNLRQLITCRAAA
OX1R antag-2: antagonists of human orexin 1 receptor (OX1R); O43613; OX1R-expressing cells, FRET antagonist read-out; inhibition, % at 6.6 µM; hit rate 1.8% among 330,000; in the data active means inhibition mostly above about 38%, no sharp cut-off; inactive means mostly below about 40%
TAAR1 ag: agonists of human TAAR1 | hit rate 0.99% among 360,000 | CHO RD-HGA16 TAAR1, Fluo-8 calcium fluorescence; vehicle wells 0%, saturating PEA agonist 100% | Q96RJ0 | AID 624467 | activation, % at 3 µM;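 active means activation above the mean activation of all test compounds in the run plus 3 SD, cut at about 38% in these data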
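System: CHO-derived RD-HGA16 cells with stable Gα16 and human TAAR1. Times: 17-24 h plating, Fluo-8 75 min 37 °C, 30 min RT. Measured by: calcium-sensitive Fluo-8 signal, excitation 470-495, emission 515-575 nm. Read-out basis: % activation relative to PEA EC100 response. Control set: DMSO and PEA EC100. Repeats: no replicates (n 1).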
OX1R HTRF confirm: OX1R (human) antagonism, HTRF confirmed; shares compounds with OX1R antag-2; OX1R-expressing cells, HTRF antagonist assay; inhibition, % at 6.6 µM; hit rate 49% among 1,800; AID 492964; in the data active means inhibition above about 55%;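 further: CHO cells expressing OX1R stimulated with orexin A at about EC80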
CHO-K1 HTRF: counter-screen for OX1R antagonists: effect in parental CHO-K1 cells. inhibition, % at 6.6 µM. hit rate 48% among 1,800. shares compounds with OX1R antag-2. HTRF counterscreen; in the data active means inhibition above about 17%
nonsel antag count: nonselective antagonist in TAAR1 antagonist counter-screen | shares compounds with TAAR1 antag | inhibition, % at 3 µM | hit rate 77% among 2,400 | counterscreen cell line, calcium fluorescence, antagonist mode; in the data active means inhibition above about 22%;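 further: CHO-Ga16 host cells stimulated with ATP at an EC80 level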
TAAR1 antag conf: human TAAR1 antagonism, confirmed; shares compounds with TAAR1 antag; TAAR1-expressing cells, fluorescence antagonist read-out; inhibition, % at 3 µM; hit rate 40% among 2,400; AID 651785; in the data active means inhibition above about 49%;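 further: CHO-Ga16 host cells challenged with agonist PEA near its EC80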
Ga16 ag counter: nonselective Ga16 agonism, counter-screen. shares compounds with TAAR1 antag. Ga16-expressing cells, calcium fluorescence, agonist counterscreen. activation, % at 3 µM. hit rate 18% among 2,400. AID 651953; in the data active means activation above about 12%
TAAR1 ag count: counter-screen for human TAAR1 antagonists: TAAR1 agonists. hTAAR1 cell line, fluorescence activation, agonist mode. shares compounds with TAAR1 antag. activation, % at 3 µM. hit rate 2% among 2,400. AID 651955; in the data active means activation above about 37%;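 further: CHO cells stably expressing TAAR1 with calcium dye readout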
Each line names hits and unclear results; the compound was inactive in the other large screens (follow-up assays come after a bar, where shown). This is a sample that favours compounds with a hit; in the whole collection about 4.5% have one here.

Cc1cc(C(=O)CN2C(=O)C(=O)N(Cc3ccccc3)C2=O)c(C)n1CC1COc2ccccc2O1 (stereo not drawn)	none
Cc1nc(N2CCN(Cc3ccc4c(c3)OCO4)CC2)c2cc(-c3ccccc3)sc2n1	none
CCOC(=O)C1CCCN(C2=C(NS(=O)(=O)c3ccc(Br)cc3)C(=O)c3ccccc3C2=O)C1 (stereo not drawn)	TAAR1 antag 61.7, OX1R antag-2 89.3 | OX1R HTRF confirm 72.9 | CHO-K1 HTRF 77.4 | nonsel antag count 26.1 | TAAR1 antag conf inactive | Ga16 ag counter inactive | TAAR1 ag count inactive
COC(=O)C1=C(C)N(Cc2ccc(C(F)(F)F)cc2)C(=NCc2ccc(C(F)(F)F)cc2)NC1c1cccc(F)c1 (stereo not drawn)	none (no result: CHO parental Ca, OX1R antag-1, GPR7 antag, OX1R antag-2)
O=C(CCN1C(=O)/C(=C/c2cccs2)SC1=S)Nc1cccc(O)c1	TAAR1 antag 72 | nonsel antag count 47 | TAAR1 antag conf 60 | Ga16 ag counter 16 | TAAR1 ag count inactive
COc1ccc(C2=NN(C(=O)CSc3nc4ccccc4s3)C(c3ccc(OC)cc3)C2)cc1 (stereo not drawn)	none
Cc1ccnc(NC(=O)c2ccccc2[N+](=O)[O-])c1	none
COCCN1Cc2cccc(C(=O)Nc3cccc(OC)c3)c2C1=O	none
Cc1cccc(CCN=c2c([N+](=O)[O-])nn(-c3ccccc3)n2O)c1	none
O=C(NNC(=O)c1cc(-c2ccccc2)nc2ccccc12)Nc1cccc(Cl)c1	TAAR1 antag 80.1, OX1R antag-2 89.6 | OX1R HTRF confirm inactive | CHO-K1 HTRF inactive | nonsel antag count 38.9 | TAAR1 antag conf 57.4 | Ga16 ag counter inactive | TAAR1 ag count inactive
COc1ccccc1OCCCOc1ccc(/C=C2\SC(=O)NC2=O)cc1OC	TAAR1 antag 82.2, OX1R antag-2 77.8 | OX1R HTRF confirm 69.8 | CHO-K1 HTRF inactive | nonsel antag count 33.6 | TAAR1 antag conf 52.5 | Ga16 ag counter inactive | TAAR1 ag count inactive
O=C(Nc1nccs1)c1cn(-c2ccccc2)nc1-c1ccccc1	TAAR1 antag 72, GPR7 antag 19 | nonsel antag count inactive | TAAR1 antag conf inactive | Ga16 ag counter inactive | TAAR1 ag count inactive
O=C(CSc1ccc(Cl)cc1)N1CCN(c2c(Cl)cccc2[N+](=O)[O-])CC1	TAAR1 antag 65 | nonsel antag count 25 | TAAR1 antag conf inactive | Ga16 ag counter inactive | TAAR1 ag count inactive
Cc1ccc(S(=O)(=O)N2CCN(C(=O)CSc3ccc(Cl)cc3)CC2)cc1	none
COc1ccc(S(=O)(=O)Nc2cccc3c2O[C@H](CN(C)C(=O)Nc2ccccc2)[C@@H](C)CN([C@H](C)CO)C3=O)cc1	none (no result: GPR7 antag)
CCOC(=O)C1(C)CCCCN1C(=O)c1ccc(F)c(C)c1 (stereo not drawn)	none (no result: CHO parental Ca, OX1R antag-1, GPR7 antag, OX1R antag-2)
COC(=O)[C@]12CCCCC=C1N(Cc1ccc3c(c1)OCO3)C(=O)[C@H](CC(=O)N1CCSCC1)C2	TAAR1 antag 67.0 (no result: CHO parental Ca, OX1R antag-1, GPR7 antag, OX1R antag-2) | nonsel antag count 26.0 | TAAR1 antag conf inactive | Ga16 ag counter inactive | TAAR1 ag count inactive
COc1ccccc1N(CC(=O)NCCSc1ccccc1)S(=O)(=O)c1ccccc1	TAAR1 antag 75.8, OX1R antag-2 81.4 | OX1R HTRF confirm 60.5 | CHO-K1 HTRF inactive | nonsel antag count 29.8 | TAAR1 antag conf inactive | Ga16 ag counter inactive | TAAR1 ag count inactive
O=S1(=O)N[C@@H](Cc2ccccc2)COc2cccc(N3CCN(Cc4ccccc4F)CC3)c21	TAAR1 antag 71 (no result: CHO parental Ca, OX1R antag-1, GPR7 antag, OX1R antag-2) | nonsel antag count 35 | TAAR1 antag conf 50 | Ga16 ag counter inactive | TAAR1 ag count inactive
COc1ccccc1CNC(=O)c1cc(-c2ccccc2)nn1CC1CC(c2cccnc2)=NO1 (stereo not drawn)	TAAR1 antag 53 (no result: GPR7 antag) | nonsel antag count inactive | TAAR1 antag conf inactive | Ga16 ag counter inactive | TAAR1 ag count inactive
COC(=O)C1=C(C)N(C)C(=NCc2ccccc2C(F)(F)F)NC1c1ccc(F)cc1 (stereo not drawn)	none (no result: CHO parental Ca, OX1R antag-1, GPR7 antag, OX1R antag-2)
O=C(COC(=O)c1ccccc1Nc1ccc(SC(F)F)cc1)NCc1ccco1	TAAR1 antag 52 | nonsel antag count inactive | TAAR1 antag conf inactive | Ga16 ag counter inactive | TAAR1 ag count inactive
CC(=O)Nc1nnc(-c2ccc3c(c2)CCCC3)o1	none
CN(C)CC(CCCCC(CN(C)C)C(=O)c1ccccc1)C(=O)c1ccccc1 (stereo not drawn)	none
CC(C)CCNC(=O)c1onc(CSc2nc3ccccc3[nH]2)c1C(=O)NCCC(C)C	none
O=C(N=Nc1c(O)[nH]c2ccccc12)c1cccc(S(=O)(=O)Nc2ccccc2Cl)c1	TAAR1 antag 56.3, OX1R antag-2 84.2 | OX1R HTRF confirm 92.0 | CHO-K1 HTRF inactive | nonsel antag count 24.1 | TAAR1 antag conf inactive | Ga16 ag counter inactive | TAAR1 ag count inactive
O=C(NC(CC1=CCCCC1)c1ccc2ccccc2c1)C(F)(F)F (stereo not drawn)	none (no result: CHO parental Ca, OX1R antag-1, GPR7 antag, OX1R antag-2)
CCOc1ccc2nc(NC(=O)c3ccco3)sc2c1	none
O=C(Nc1cccc(-c2nc3ccccc3[nH]2)c1)c1ccccn1	TAAR1 antag 50.7, OX1R antag-2 88.0 | OX1R HTRF confirm 85.6 | CHO-K1 HTRF inactive | nonsel antag count inactive | TAAR1 antag conf inactive | Ga16 ag counter inactive | TAAR1 ag count inactive
CCCCN1C(=O)c2ccc(C(=O)Nc3ccc(C)c(S(=O)(=O)N(C)C)c3)cc2C1=O	TAAR1 antag 68 | nonsel antag count 50 | TAAR1 antag conf 54 | Ga16 ag counter 13 | TAAR1 ag count inactive
CC(C)(C)OC(=O)NCCCCCNC(=O)c1[nH]cnc1C(=O)Nc1ccccc1	TAAR1 antag 57 (no result: GPR7 antag) | nonsel antag count inactive | TAAR1 antag conf inactive | Ga16 ag counter inactive | TAAR1 ag count inactive
CCc1[nH]nc(C(=O)N/N=C/c2ccncc2)c1C	none
